The text below walks through data of the RNAGym collection of RNA variant scans (doi:10.1126/science.aae0568).

Variants at the floor of the assay were thinned out. Where only a bound is given, the exact number is not on record here.

B1: tRNA (parent)
chain: GUUCCGUUGGCGUAAUGGUAACGCGUCUCCCUCCUAAGGAGAAGACUGCGGGUUCGAGUCCCGUACGGAACG

This data set covers variants of B1. The data set is described as follows: yeast fitness relative to wild type (ratio to wild type); higher = fitter; tRNA-Arg(CCU), competitive growth, 37 C, YPD. In a few lines: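 Gene amplicons from the start population and from each of six end populations were read by 100-nucleotide paired-end sequencing. Those end populations came from pooled Saccharomyces cerevisiae strains carrying tRNA-Arg(CCU) gene variants at the native locus, competed in YPD at 37°C for 24 hours. Fitness relative to wild type was worked out from changes in genotype frequencies. Genotypes needed ≥ 100 starting reads, and estimates < 0.5 were set to 0.5.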
GUUCCGUUGGCGUAAUGGUAACGCCUCUCCCUCCUAAGGAGAAGACUGUGAGUUCGAGUCCCGUACGGAACG [G25C C49U G51A]: the yeast fitness turned out to be 0.568.

Regarding GUUCCGUUGGCGUAAUGGAAAGGCGUCUCGCUCCUAAGGAGGAGAGUGCGGGUUCGAGUCCCGUACGGAACG [U19A C22G C30G A42G C46G], the yeast fitness is 0.741. As to GUUCCGUUGGGGUAAUGGUAGCGCGUCUCCCUCCUAAGGGGAAGACUGCGGGUUCGAGUCCCGUACGGAACG [C11G A21G A40G], the yeast fitness is not above 0.5. As for GUUCCGUUGGCGCAAUGGUAACGCGUCUCCCUCCUAAGGAGAAGACUGCGGGUUCGUGUCCUGUACGGAACG [U13C A57U C62U], the yeast fitness is not above 0.5.

Consider GUUCCGUUGGCGUUAUGGAAACACGUCUCCCUCCUAAGGAGACGACUGCGGGUUCGGGUCCCGGACGGAACG [A14U U19A G23A A43C A57G U64G], for which the yeast fitness is not above 0.5. In the case of GUUCCGUUGGCGUAAUGGUAACGCGUUACCCACUUCAGGAGAAGACUGCGGGUUAGAGUCCCGUCCGGACCG [C27U U28A U32A C34U A36C C55A A65C A70C] it was not above 0.5; in that of GUUCGGUUGGUGUAAUGGUAACGCCUCUCCCUCCUAAGGAGAAGACUGCGGGUUCGAGUCCCGUACGGAACG [C5G C11U G25C], 0.571; in that of GUUCCGUUGGCGUAAUGGAAACGCGUCUCCCUCCUAAGGAGAAGACUGCGGGUUUGAGUCCCGUACGGAACG [U19A C55U], 0.694.

Turning to GUUCCGUUGGCGUAAUGGUAACGCGUCUCCCUCCUUAGGAGAAGAAUGCGGGUUCGAGUCCGGUACGGAACG [A36U C46A C62G], the yeast fitness is not above 0.5. Turning to GAUCCGUUGGCGUAAUGGUAACGCGUCUCCCUCCUAAGGUGAAGACUCCGGGUUCGAGUCCCGUACGGAACG [U2A A40U G48C], the yeast fitness was not above 0.5. GUUCCGUUAGCGUAAUGAUAACGCGUCUCCCUCCUAAGGAGAAGACUGCGGGUUCGAGUGCCGUACGGAACG [G9A G18A C60G]: the yeast fitness was not above 0.5. With GUUCCGUAGGAGUGAUGGUAACGAGUCUACCUCUUAAGGAGAAGACUGCGGGUUCGAGUCGCGUCCGGAACG [U8A C11A A14G C24A C29A C34U C61G A65C], the yeast fitness was not above 0.5. For the variant GGUCCGUUGGCGUAAUGGUAACGCGUCUCCCUCCUAAGGAGAAGACUGCGGGUUCGAGCCCCGUAAAGAACG [U2G U59C C66A G67A], the yeast fitness is not above 0.5. Turning to GUUUCGUUGGCGUAAUGGUAACGCGUCUCCCUCCUAAGGAGAAGACUACGGGUGCGAGUCCCGUACGGAACG [C4U G48A U54G], the yeast fitness is not above 0.5. Take GUUCCGUCGGCGUAAUGGUAUCGAGUCUCCCUCCUAAGGAGAAGACUGCGGGUUCGAGUCCCGUACGGAACG [U8C A21U C24A]: the yeast fitness was not above 0.5.

On to GUUCCGUUGGUAUAAUGGUAACGCGUCUCCUUCCUAAGGAGAAGACUGCGGGCUCGAGUCCCAUCCGGAACG [C11U G12A C31U U53C G63A A65C], for which the yeast fitness was not above 0.5. The result for GUUCCGUUGGCGUAAUGGUAACGCGUCUCCCUCCUAAGGAGAAGCCUGCGGGUGCGAGUCCCGUACGGAACG [A45C U54G] reads 0.605. On to GUCCAGUUGGCGUAAUGGUAACGCGUCUCCCUCCUAAGGAGAAGACUGCGGGUUCGAGUCCCGUACGGAACG [U3C C5A], for which the yeast fitness is 0.89. The result for GUUCCCUUGGCGUAAUGGUAACGUGUCUCCCUCCUAAGGAGAAGACUGCGGGUUCGAGUCCCGUCCGGAACG [G6C C24U A65C] reads not above 0.5. The result for GUUCCGUUGGCGUAAUGGUAACGCGUCUCCCUCCUAAGGAGAAGGCUGCGGGUUCGAGUCACGUUCGGAACG [A45G C61A A65U] reads not above 0.5. The result for GUUCCGUUGGCGUAAUGGUAAGGCGUCUCCCUCGUAAGGAGAAGACUGCGGGUUCGAGUCGCGUACGGAACG [C22G C34G C61G] reads not above 0.5. With GUUCCGAUGGCGUAAUGGUAACGCGUCUCCCUCCUAAGGAGAAGACUGCGAAUUCGAGUCCCGUACGGAGCG [U7A G51A G52A A70G], the yeast fitness is not above 0.5. Take GUUCCGUUGGCGAAAUGGUAACGCGUAUCCCUCCUAAGGAGAAGACUGCGGGUUCGAGUCUCGUAUGGAACG [U13A C27A C61U C66U]: the yeast fitness was not above 0.5.

In the case of GUUCCGUUGGCGUAAUGGUAACGCGUCUGUCUCCUAAGGAGAAGAUUACGGGUUCAAGUCUGGUACGGAACG [C29G C30U C46U G48A G56A C61U C62G], the yeast fitness was not above 0.5.

In the case of GUUCCGUUGGCGUAAUGGUAACGCGUCUCCCUCCUAAGGAGAAGACUGCCGGUUAGCGUCCCGUACGGAACG [G50C C55A A57C], the yeast fitness turned out to be 0.559. GUUCCGUUGGCGUAAUGGUAACGCGUCUCCCUCCUAAGGAGAAGACUGCGGGUUCGGGGCCCGUACGGAACG [A57G U59G]: the yeast fitness was 0.941. For GUUCUGUUGGCGUAAUGGUAACGCGUCUCCCUCCUAAGGAGCAGACUGCGGGUUCGAGUGCCGUACGGAACG [C5U A42C C60G], the yeast fitness is not above 0.5. As for GUUCAGUUGGCGUGAUGGUAACGAGUCUCCCUCCUAAGGAGAAGACUGCGGGUUCGAGUCCCGUAGGGAACG [C5A A14G C24A C66G], the yeast fitness was not above 0.5. Take GUUCCGUUGGCGUAAUGGUAGCGCGUCUCCCUCCUAAGGAGAAGACUGAGGGUCCGAGUCCCGUGCGGAACG [A21G C49A U54C A65G]: the yeast fitness was not above 0.5.

As to GUUACGUUGGCCGAAUGGUAACGCGUCUCUCUCCUAAGGAGAAGACUGCGGGUUCGAGUCCCGUACGGAACG [C4A G12C U13G C30U], the yeast fitness was 0.55.

Regarding GUUCCGUUGGCGUAAUGGUAACGCGUCUCCCUCCUGAGGAGAAGACUGCGGGUUCGAGUCCAGUACGGAACG [A36G C62A], the yeast fitness is 0.672. As to GUUCCGUUGGCGUAAUGGUAACGCGUCUCCCUGCUAAGGAGAAGACUGCGGGUUCGAGUCCCGUAUGGAACG [C33G C66U], the yeast fitness is 0.787. Regarding GUUCCGUUGGCGUAAUGGUAACGCGUCUUCAUCCUAAGGAGAAAACUGCGGGUUCGAGUCCCGUACGGAACG [C29U C31A G44A], the yeast fitness was found to be 0.885. Turning to GUUCCGUUGGCGUAAUCGUAACGCGUCUCCCUCAUAAGGAGUCGACUGCGGGUUCGAGUCCCGUACGGAACG [G17C C34A A42U A43C], the yeast fitness is not above 0.5.

As to GUUCUGUUGGCGUAAUGGUAACGCGUCUCACUCCUAAGGAGUAGACUGCGGGUUCGAGUCCCGUACGGCACG [C5U C30A A42U A69C], the yeast fitness was not above 0.5. For GUUCCGUUGGCGUGAUGGUAACACGUCUCCCUCCUAAGGAGAAGACUGCGGGUUCGAGUACCGUACGGAACG [A14G G23A C60A], the yeast fitness was not above 0.5.

For the variant GCUCCGAUGGCGUAAUGGUAACGAGUCUCCCUCCUAGGGAGUAGACUCCGGGUACGAGUCCCGUACGGAACG [U2C U7A C24A A37G A42U G48C U54A], the yeast fitness was not above 0.5.
